One may read the half-life as the time in which the quantity being followed falls by half. Low values mean fast loss, high ones slow loss.

The target of data set [1] is T1, Nitric oxide synthase, inducible (Mus musculus, UniProt P29477).
T1 sequence (P29477 whole entry): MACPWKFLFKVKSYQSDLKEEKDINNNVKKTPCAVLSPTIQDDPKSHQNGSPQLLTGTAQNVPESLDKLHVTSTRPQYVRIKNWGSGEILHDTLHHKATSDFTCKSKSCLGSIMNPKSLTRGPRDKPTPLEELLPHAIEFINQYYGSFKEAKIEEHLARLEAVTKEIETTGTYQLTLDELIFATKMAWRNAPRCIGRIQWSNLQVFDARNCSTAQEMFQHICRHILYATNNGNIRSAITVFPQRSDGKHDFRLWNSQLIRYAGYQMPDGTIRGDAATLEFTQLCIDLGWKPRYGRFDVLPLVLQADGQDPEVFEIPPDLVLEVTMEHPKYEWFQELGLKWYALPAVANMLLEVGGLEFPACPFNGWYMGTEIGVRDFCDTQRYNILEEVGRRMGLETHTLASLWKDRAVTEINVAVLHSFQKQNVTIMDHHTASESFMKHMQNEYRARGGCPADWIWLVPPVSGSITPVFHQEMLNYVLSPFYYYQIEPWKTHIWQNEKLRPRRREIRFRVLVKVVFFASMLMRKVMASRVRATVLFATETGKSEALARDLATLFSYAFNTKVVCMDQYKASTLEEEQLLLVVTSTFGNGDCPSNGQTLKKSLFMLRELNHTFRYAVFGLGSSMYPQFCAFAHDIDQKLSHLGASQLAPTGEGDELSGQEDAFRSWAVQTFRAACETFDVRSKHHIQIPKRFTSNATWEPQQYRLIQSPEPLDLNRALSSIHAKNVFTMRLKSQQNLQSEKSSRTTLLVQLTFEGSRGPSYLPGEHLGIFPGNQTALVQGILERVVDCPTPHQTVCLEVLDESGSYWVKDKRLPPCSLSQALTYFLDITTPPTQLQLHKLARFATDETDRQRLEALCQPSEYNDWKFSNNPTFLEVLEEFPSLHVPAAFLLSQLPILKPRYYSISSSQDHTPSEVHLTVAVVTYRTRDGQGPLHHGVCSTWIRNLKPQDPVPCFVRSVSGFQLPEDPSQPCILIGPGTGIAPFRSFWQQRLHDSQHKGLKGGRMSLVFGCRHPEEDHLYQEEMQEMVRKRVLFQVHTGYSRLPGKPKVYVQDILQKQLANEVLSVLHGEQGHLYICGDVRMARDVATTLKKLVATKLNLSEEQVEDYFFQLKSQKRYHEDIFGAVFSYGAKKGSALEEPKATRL
The experiment in a line: Prodrug activation in LPS-stimulated mouse […] cells assessed as iNOS-mediated Nomega-hydroxy-L-arginine formation by measuring increase in NO release at 1 mM incubated for 2.5 hrs in presence of NOS inhibitor L-NAME by Hoechst 33342/DAF-FM-DA staining based fluorescence microscopic analysis. As to conditions: 1000 µM. Summed up:
(§1)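 Washed into arginine/lysine-free DMEM with 2% FBS. Compound 1 mM final from DPBS++ stock, 150 min (L-NAME co-incubated where stated). Then 5 µM DAF-FM-DA plus 10 µM Hoechst 15 min. Six images per well, triplicate wells. Cell-normalized intensity minus DPBS++ control, scaled to reference substrate = 100%. Mean ± SEM.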

Data set [2] has as its target T1, Nitric oxide synthase, inducible. The experiment in a line: Prodrug activation in LPS-stimulated mouse […] cells assessed as iNOS-mediated Nomega-hydroxy-L-arginine formation by measuring increase in NO release at 1 mM incubated for 2.5 hrs by Hoechst 33342/DAF-FM-DA staining based fluorescence microscopic analysis. As to conditions: 1000 µM. Summed up: as §1

In data set [3] the test system is J774.A1. The experiment in a line: Toxicity in mouse […] cells assessed as changes in cell shape up to 1 mM after 2.5 hrs by Hoechst 33342/DAPI/GFP staining based fluorescence microscopic analysis. As to conditions: j774.a1, 2.5 h. Summed up: (§2)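 Stained with Hoechst 33342 and DAF-FM-DA, then imaged by automated fluorescence microscopy (about 1000 cells per well). Cell shape, blebbing, apoptosis and cell numbers judged against DPBS++ vehicle controls.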

Data set [4] deals with J774.A1. The experiment in a line: Toxicity in mouse […] cells assessed as reduction in cell proliferation up to 1 mM after 2.5 hrs by Hoechst 33342/DAF-FM-DA staining based fluorescence microscopic analysis. As to conditions: j774.a1, 2.5 h. Summed up:
as §2

The test system of data set [5] is J774.A1. The experiment in a line: Toxicity in mouse […] cells assessed as appearance of cell blebbing up to 1 mM after 2.5 hrs by Hoechst 33342/DAPI/GFP staining based fluorescence microscopic analysis. As to conditions: j774.a1, 2.5 h. Summed up:
as §2

In data set [6] the target is T2, Nitric oxide synthase, inducible (Mus musculus) (UniProt P29477).
T2 sequence (whole entry): T1 sequence (P29477 whole entry)
The experiment in a line: Substrate activity at recombinant mouse iNOS assessed as increase in NO release incubated for 30 mins in presence of NADPH followed by LDH and sodium pyruvate addition measured after 15 mins by Griess assay.

The target in data set [7] is T2, Nitric oxide synthase, inducible (Mus musculus). The experiment in a line: Substrate activity at iNOS in LPS-stimulated mouse J744A.1 cells assessed as increase in NO release at 1 mM incubated for 2.5 hrs by Hoechst 33342/DAF-FM-DA staining based fluorescence microscopic analysis. Summed up: as §1
Data set [8] has as its system J774.A1. The data set can be described thus: Toxicity in mouse […] cells assessed as induction of apoptosis up to 1 mM after 2.5 hrs by Hoechst 33342/DAPI/GFP staining based fluorescence microscopic analysis. As to conditions: j774.a1, 2.5 h. The class given is cell-based. Summed up:
as §2

A short description of data set [9]: Prodrug activation assessed as porcine liver carboxylesterase/recombinant Escherichia coli beta-galactosidase-mediated Nomega-hydroxy-L-arginine formation by measuring NO release at 500 uM preincubated for 150 mins followed by recombinant mouse iNOS and NADPH addition incubated for 30 mins followed by LDH and sodium pyruvate addition measured after 15 mins by Griess assay. As to conditions: 0.5 h.

Data set [10] in a line: Half life in 10 mM potassium phosphate buffer at 250 uM at pH 9 at 37 degC by HPLC analysis. The class given is physicochemical. Summed up:
(§3)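 Half-life from incubations at 250 µM in 10 mM potassium phosphate buffer, 37 °C, pH 7.4 or 9.0. Sampling at 3, 6 and 24 h. HPLC of o-phthalaldehyde derivatives with fluorescence detection (ex 338 nm, em 425 nm).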

Data set [11] can be described thus: Prodrug activation assessed as porcine liver carboxylesterase/beta-galactosidase-mediated Nomega-hydroxy-L-arginine formation at 500 uM measured up to 150 mins by HPLC analysis. On the set-up: species or system Sus scrofa. As to conditions: pig, 2.5 h. Summed up: (§4)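 Porcine liver carboxylesterase (133 U/mL) plus β-galactosidase (33 U/mL) pre-incubated 3 min at 37 °C in 50 mM triethanolamine pH 7.0. Started with prodrug at 500 µM. Samples at 0–150 min quenched with cold MeOH, centrifuged and analysed by o-phthalaldehyde/fluorescence HPLC. No-enzyme controls included.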

Data set [12] is described as follows: Half life in 10 mM potassium phosphate buffer at 250 uM at pH 7.4 at 37 degC by HPLC analysis. The class given is physicochemical. Summed up: as §3
The target in the next data set is T3, Liver carboxylesterase (Sus scrofa, UniProt Q29550).
T3 sequence (Q29550 whole entry): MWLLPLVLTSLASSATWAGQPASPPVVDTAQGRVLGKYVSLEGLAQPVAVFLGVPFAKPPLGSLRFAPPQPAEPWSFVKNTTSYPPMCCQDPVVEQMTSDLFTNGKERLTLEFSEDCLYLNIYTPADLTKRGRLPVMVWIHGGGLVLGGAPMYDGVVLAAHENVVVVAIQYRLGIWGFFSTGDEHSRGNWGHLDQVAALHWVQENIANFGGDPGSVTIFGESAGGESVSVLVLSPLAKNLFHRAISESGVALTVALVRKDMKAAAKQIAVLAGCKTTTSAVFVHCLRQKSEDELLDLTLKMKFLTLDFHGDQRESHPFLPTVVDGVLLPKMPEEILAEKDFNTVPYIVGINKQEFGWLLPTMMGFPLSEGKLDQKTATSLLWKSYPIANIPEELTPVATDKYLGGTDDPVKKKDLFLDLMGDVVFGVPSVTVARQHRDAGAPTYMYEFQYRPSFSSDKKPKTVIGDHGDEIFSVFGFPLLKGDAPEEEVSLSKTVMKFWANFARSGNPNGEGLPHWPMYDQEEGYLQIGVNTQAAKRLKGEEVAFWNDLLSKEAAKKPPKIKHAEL
The data set can be described thus: Prodrug activation assessed as porcine liver carboxylesterase-mediated Sodium Nomega-(beta-D-Galactopyranos-1-yloxy)-L-arginine formation at 500 uM measured up to 150 mins by HPLC analysis. As to conditions: pig, 2.5 h. Summed up:
as §4

Data set [13] is described as follows: Chemical stability in 10 mM potassium phosphate buffer at 250 uM at pH 9 incubated up to 24 hrs at 37 degC by HPLC analysis. The class given is physicochemical. As to conditions: pH 9, 24 h. Summed up:
(§5)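 Compound at 250 µM in 10 mM potassium phosphate buffer at pH 2.0, 7.4 or 9.0, 37 °C. Samples taken at 3, 6 and 24 h, diluted 1:1 with 100 mM potassium phosphate pH 7.4. Analysed by HPLC after o-phthalaldehyde derivatization: RP18 column at 37 °C, fluorescence detection (ex 338 nm, em 425 nm).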

Data set [14] can be described thus: Chemical stability in 10 mM potassium phosphate buffer at 250 uM at pH 7.4 incubated up to 24 hrs at 37 degC by HPLC analysis. As to conditions: pH 7.4, 24 h. The class given is physicochemical. Summed up: as §5
The next data set addresses Beta-galactosidase (Escherichia coli, UniProt Q8VNN2). The experiment in a line: Prodrug activation assessed as recombinant Escherichia coli beta-galactosidase-mediated Nomega-hydroxy-L-arginine formation at 500 uM measured up to 150 mins by HPLC analysis. As to conditions: 2.5 h. Summed up: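 Recombinant E. coli β-galactosidase (25 U/mL) pre-incubated 3 min at 37 °C in 50 mM triethanolamine pH 7.0, then prodrug added at 500 µM. Samples at 0, 15, 45, 90 and 150 min stopped with ice-cold MeOH, centrifuged and analysed by o-phthalaldehyde/fluorescence HPLC. No-enzyme controls included.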

A short description of data set [15]: Chemical stability in 10 mM potassium phosphate buffer at 250 uM at pH 2 incubated up to 24 hrs at 37 degC by HPLC analysis. The class given is physicochemical. As to conditions: pH 2, 24 h. Summed up:
as §5

Data set [16] is described as follows: Prodrug activation assessed as almond beta-glucosidase-mediated Nomega-hydroxy-L-arginine formation at 500 uM measured up to 150 mins by HPLC analysis. As to conditions: prunus dulcis, 2.5 h. Summed up:
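β-Glucosidase (recombinant, almond; 33 U/mL) pre-incubated 3 min at 37 °C in 50 mM triethanolamine pH 7.0. Reaction started with prodrug (500 µM). Aliquots at 0, 15, 45, 90 and 150 min quenched with equal volume ice-cold MeOH, then centrifuged. Supernatant analysed by o-phthalaldehyde/fluorescence HPLC. No-enzyme controls run alongside. Mean ± SD, n = 2-3.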

Active and inactive are the calls of the source. The rule behind the calls is not given here.

Chain of Beta-galactosidase (Q8VNN2 whole entry): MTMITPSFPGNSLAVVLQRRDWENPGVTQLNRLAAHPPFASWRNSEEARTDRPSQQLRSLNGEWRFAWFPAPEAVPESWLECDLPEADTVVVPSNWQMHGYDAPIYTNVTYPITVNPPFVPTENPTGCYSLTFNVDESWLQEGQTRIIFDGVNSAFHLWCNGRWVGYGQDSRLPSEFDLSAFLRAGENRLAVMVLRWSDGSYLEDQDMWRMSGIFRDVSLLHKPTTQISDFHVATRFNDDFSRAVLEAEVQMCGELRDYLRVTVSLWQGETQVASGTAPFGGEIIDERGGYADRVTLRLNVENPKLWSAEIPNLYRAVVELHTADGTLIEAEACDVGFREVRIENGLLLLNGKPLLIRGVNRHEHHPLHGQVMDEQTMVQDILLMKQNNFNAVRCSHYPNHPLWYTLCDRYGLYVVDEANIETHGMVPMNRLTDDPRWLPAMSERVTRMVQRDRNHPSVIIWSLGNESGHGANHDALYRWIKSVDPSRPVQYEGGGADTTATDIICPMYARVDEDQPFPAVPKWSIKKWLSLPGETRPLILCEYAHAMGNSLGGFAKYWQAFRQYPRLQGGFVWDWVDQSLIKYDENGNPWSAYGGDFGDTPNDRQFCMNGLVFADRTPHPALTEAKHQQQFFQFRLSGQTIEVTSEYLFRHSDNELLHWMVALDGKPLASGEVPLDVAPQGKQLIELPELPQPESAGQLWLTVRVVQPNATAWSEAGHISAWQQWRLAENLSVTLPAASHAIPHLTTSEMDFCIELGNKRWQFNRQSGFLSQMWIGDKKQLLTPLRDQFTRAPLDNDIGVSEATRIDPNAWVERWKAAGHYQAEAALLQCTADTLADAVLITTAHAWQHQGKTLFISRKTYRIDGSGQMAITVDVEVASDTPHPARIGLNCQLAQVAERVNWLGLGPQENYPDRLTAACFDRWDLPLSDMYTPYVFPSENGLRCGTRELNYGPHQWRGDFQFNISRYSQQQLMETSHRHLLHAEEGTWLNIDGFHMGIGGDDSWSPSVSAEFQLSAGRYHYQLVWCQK

For the compound `CCOC(=O)[C@@H](N)CCCN/C(N)=N/O[C@@H]1O[C@H](CO)[C@@H](O)[C@H](O)[C@H]1O.Cl.Cl`, the Drug metabolism result in data set [1] is “Metabolite_Notdetected”; in data set [2], “Metabolite_Detected”.
Turning to `CCOC(=O)[C@@H](N)CCCN/C(N)=N/O[C@@H]1O[C@H](COC(C)=O)[C@H](OC(C)=O)[C@H](OC(C)=O)[C@H]1OC(C)=O.Cl.Cl`, in data set [1], the Drug metabolism entry is given as “Metabolite_Notdetected”.
As for `N=C(NO)NCCC[C@H](N)C(=O)O`, the Activity result in the data set on J774.A1 [3], with J774.A1 [4], with J774.A1 [5] and in the data set on J774.A1 [8] was “Non-Toxic” in each case. The outcome in data set [6] and in data set [7] was Active.
In the case of `CCOC(=O)[C@@H](N)CCCN/C(N)=N/O[C@@H]1O[C@H](CO)[C@H](O)[C@H](O)[C@H]1O.Cl.Cl`, the Drug metabolism entry in [9] is “Metabolite_Detected”; in [11] it was “Metabolite_Detected”; at Liver carboxylesterase it was “Metabolite_Detected”; in data set [2], “Metabolite_Notdetected”. The half-life at 250 µM in [10] and in [12] was 10 to 12 h throughout.
In the case of `CCOC(=O)[C@@H](N)CCCN/C(N)=N/O[C@@H]1O[C@H](COC(C)=O)[C@@H](OC(C)=O)[C@H](OC(C)=O)[C@H]1OC(C)=O.Cl.Cl`, the Drug metabolism entry in data set [1] is “Metabolite_Notdetected”; in data set [2] it was “Metabolite_Detected”.
As for `N/C(=N\O[C@@H]1O[C@H](CO)[C@H](O)[C@H](O)[C@H]1O)NCCC[C@H](N)C(=O)[O-].[Na+]`, the Stability entry in [13], in [14] and in data set [15] was “Stable” throughout. The Drug metabolism entry in data set [9] is reported as “Metabolite_Detected”; at Beta-galactosidase it was “Metabolite_Detected”; in data set [16] it was “Metabolite_Detected”; in data set [2], “Metabolite_Notdetected”.
Regarding `N/C(=N\O[C@@H]1O[C@H](CO)[C@@H](O)[C@H](O)[C@H]1O)NCCC[C@H](N)C(=O)[O-].[Na+]`, the Drug metabolism result is listed as “Metabolite_Notdetected” in data set [1], “Metabolite_Detected” in [16] and “Metabolite_Detected” in [2].
Turning to `CC(=O)OC[C@H]1O[C@@H](O/N=C(\N)NCCC[C@H](N)C(=O)O)[C@H](OC(C)=O)[C@@H](OC(C)=O)[C@@H]1OC(C)=O.Cl.Cl`, the Drug metabolism result was “Metabolite_Notdetected” in data set [1], “Metabolite_Detected” in [16] and “Metabolite_Detected” in [2].
Take `CC(=O)OC[C@H]1O[C@@H](O/N=C(\N)NCCC[C@H](N)C(=O)O)[C@H](OC(C)=O)[C@@H](OC(C)=O)[C@H]1OC(C)=O.Cl.Cl`: the half-life at 250 µM in [10] and in data set [12] was greater than 24 h each time. Besides, the Drug metabolism entry (on Beta-galactosidase; in [2]) was “Metabolite_Notdetected” in each case.

Source of the values: ChEMBL document CHEMBL4428073, “Design, Synthesis, and Bioactivation of O-Glycosylated Prodrugs of the Natural Nitric Oxide Precursor N(ω)-Hydroxy-l-arginine” (J Med Chem, 2016).
